Test results published in PubChem BioAssay AID652011 (Sanford-Burnham Center for Chemical Genomics, 2013).
Where “and” joins values, the source holds several entries; their conditions need not be identical. Equal entries are not always repeated.

Target: Endothelial PAS domain-containing protein 1 (Homo sapiens) (UniProt Q99814)
Test: HIF-1a and HIF-2a reporter inhibitors, SAR follow-up, cell-based, luminescence, MIAPaCa-2, 786-0, panel (AID 652011)
Conditions: MIAPaCa-2/PANC HIF reporter, luciferase luminescence, desferoxamine, overnight, HIF2a PANC, run 1; at 99 µM (top of the series)
Outline: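 Detection: luminescence, One-Glo; Reagent: desferoxamine; Incubation: overnight seeding and compound exposure, 37 °C, 5% CO2, 10-min detection.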

Endothelial PAS domain-containing protein 1 (Homo sapiens), sequence (Q99814 whole entry, looked up, the tested form may be a part): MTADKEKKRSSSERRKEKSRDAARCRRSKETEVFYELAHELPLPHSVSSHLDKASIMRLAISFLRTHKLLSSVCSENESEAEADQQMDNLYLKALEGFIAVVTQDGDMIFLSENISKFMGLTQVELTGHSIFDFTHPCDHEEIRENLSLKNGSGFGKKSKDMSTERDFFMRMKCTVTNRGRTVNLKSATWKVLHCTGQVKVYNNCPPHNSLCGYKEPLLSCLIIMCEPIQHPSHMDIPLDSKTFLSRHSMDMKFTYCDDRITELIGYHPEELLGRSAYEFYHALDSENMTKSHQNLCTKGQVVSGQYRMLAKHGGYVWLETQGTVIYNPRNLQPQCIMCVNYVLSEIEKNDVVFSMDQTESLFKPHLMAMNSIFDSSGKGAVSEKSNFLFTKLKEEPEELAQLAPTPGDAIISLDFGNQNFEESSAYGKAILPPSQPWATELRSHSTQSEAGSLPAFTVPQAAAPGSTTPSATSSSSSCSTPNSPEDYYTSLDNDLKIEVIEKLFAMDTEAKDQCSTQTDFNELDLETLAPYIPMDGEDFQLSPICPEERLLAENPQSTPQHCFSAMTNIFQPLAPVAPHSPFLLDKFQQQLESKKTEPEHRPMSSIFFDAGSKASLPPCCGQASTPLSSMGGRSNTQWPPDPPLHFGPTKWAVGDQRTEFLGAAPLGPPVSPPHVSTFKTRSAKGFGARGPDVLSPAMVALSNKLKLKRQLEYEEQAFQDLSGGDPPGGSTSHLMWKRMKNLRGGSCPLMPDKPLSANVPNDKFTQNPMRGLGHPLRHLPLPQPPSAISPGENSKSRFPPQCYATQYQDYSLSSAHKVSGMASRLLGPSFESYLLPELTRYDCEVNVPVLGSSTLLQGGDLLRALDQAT

| SMILES | inhibition |
| --- | --- |
| CCc1ccc(-c2noc(CCC(=O)NC)n2)cc1 | 1.82% |
| CC(C)(C)c1ccc(-c2noc(CCC(=O)O)n2)cc1 | 119% |
| CC(C)(C)c1ccc(-c2noc(CCC(=O)NC3CC3)n2)cc1 | 53.7% |
| CC(C)(C)NC(=O)CCc1nc(-c2ccc(C(C)(C)C)cc2)no1 | 83.8% |
| CCNC(=O)CCc1nc(-c2cccc(C)c2)no1 | -22.1% |
| CCCCc1ccc(-c2noc(CCC(=O)NC(C)(C)C)n2)cc1 | 62.8% |
| CCC(C)NC(=O)CCc1nc(-c2ccccc2)no1 (stereo unspecified) | 63.6% |
| CCNC(=O)CCc1nc(-c2ccc(C(C)C)cc2)no1 | -50.6% |
| CCNC(=O)CCc1nc(-c2c(Cl)cccc2Cl)no1 | 53.6% |
| CNC(=O)CCc1nc(-c2ccc(F)cc2)no1 | -27.1% |
| CC(C)CNC(=O)CCc1nc(-c2ccc(C(C)(C)C)cc2)no1 | 63.8% |
| CCNC(=O)CCc1nc(-c2ccccc2Cl)no1 | 26% |
| CCCCc1ccc(-c2noc(CCC(=O)NCC)n2)cc1 | -29.8% |
| CC(C)(C)c1ccc(-c2noc(CCC(=O)N3CCOCC3)n2)cc1 | -33.9% |
| CN(C)C(=O)CCc1nc(-c2ccc(C(C)(C)C)cc2)no1 | -71.1% and 11.2% |
| CNC(=O)CCc1nc(-c2ccccc2)no1 | 11.4% and 50.7% |

| SMILES | inhibition |
| --- | --- |
| O=C(O)CCc1nc(-c2ccccc2)no1 | 25.2% |
| CCCNC(=O)CCc1nc(-c2ccc(C(C)(C)C)cc2)no1 | 7.88% |
| CNC(=O)CCc1nc(-c2ccc(C(C)(C)C)cc2)no1 | 65.3% |
| CCNC(=O)CCc1nc(-c2ccc(OCC)cc2)no1 | -27.3% |
| CNC(=O)CCc1nc(-c2ccc(OC)cc2)no1 | 36.2% |
| CC(C)(C)c1ccc(-c2noc(CCC(=O)NC3CCCC3)n2)cc1 | 94.6% |
| CCCCc1ccc(-c2noc(CCC(=O)NC(C)CC)n2)cc1 (stereo unspecified) | 45.6% |
| CCOc1ccc(-c2noc(CCC(=O)NC)n2)cc1 | 112% |
| CCC(C)NC(=O)CCc1nc(-c2ccc(C(C)(C)C)cc2)no1 (stereo unspecified) | -20.2% |
| CC(C)(C)c1ccc(-c2noc(CCC(=O)NC3CCCCC3)n2)cc1 | 93.4% |
| CCOc1ccccc1NC(=O)CCc1nc(-c2ccc(C(C)(C)C)cc2)no1 | 117% |
| CC(C)(C)c1ccc(-c2noc(CCC(=O)Nc3ccccc3)n2)cc1 | 116% |
| CCCCc1ccc(-c2noc(CCC(=O)NC)n2)cc1 | -53% |
| O=C(CCc1nc(-c2ccccc2)no1)NC1CC1 | 66% |
| CC(C)(C)NC(=O)CCc1nc(-c2ccccc2)no1 | 35.7% |
